Measurements as given in ChEMBL document CHEMBL1255245, “Relative replication capacity and selective advantage profiles of protease inhibitor-resistant hepatitis C virus (HCV) NS3 protease mutants in the HCV genotype 1b replicon system” (Antimicrob Agents Chemother, 2008).
pEC50: −log10 of the molar value.

Tests used:
Hepatitis C virus [1] = assay: Selectivity ratio of EC50 for Hepatitis C virus genotype 1b N expressing NS3 D168V mutant infected in human HuH7 cells to EC50 for Hepatitis C virus genotype 1b N expressing wild type NS3 infected in human HuH7 cells at 100 nM; assay type: functional, Hepacivirus hominis, genotype 1b strain N, Huh-7
Hepatitis C virus [2] = assay: Selectivity ratio of EC50 for Hepatitis C virus genotype 1b N expressing NS3 A156T mutant infected in human HuH7 cells to EC50 for Hepatitis C virus genotype 1b N expressing wild type NS3 infected in human HuH7 cells at 100 nM; assay type: functional, Hepacivirus hominis, genotype 1b strain N, Huh-7
Hepatitis C virus [3] = assay: Selectivity ratio of EC50 for Hepatitis C virus genotype 1b N expressing NS3 R155Q mutant infected in human HuH7 cells to EC50 for Hepatitis C virus genotype 1b N expressing wild type NS3 infected in human HuH7 cells at 100 nM; assay type: functional, Hepacivirus hominis, genotype 1b strain N, Huh-7
Hepatitis C virus [4] = assay: Selectivity ratio of EC50 for Hepatitis C virus genotype 1b N expressing NS3 R155K mutant infected in human HuH7 cells to EC50 for Hepatitis C virus genotype 1b N expressing wild type NS3 infected in human HuH7 cells at 100 nM; assay type: functional, Hepacivirus hominis, genotype 1b strain N, Huh-7
Hepatitis C virus [5] = assay: Selectivity ratio of EC50 for Hepatitis C virus genotype 1b N expressing NS3 V170A mutant infected in human HuH7 cells to EC50 for Hepatitis C virus genotype 1b N expressing wild type NS3 infected in human HuH7 cells at 10 nM; assay type: functional, Hepacivirus hominis, genotype 1b strain N, Huh-7
Hepatitis C virus [6] = assay: Selectivity ratio of EC50 for Hepatitis C virus genotype 1b N expressing NS3 D168V mutant infected in human HuH7 cells to EC50 for Hepatitis C virus genotype 1b N expressing wild type NS3 infected in human HuH7 cells at 10 nM; assay type: functional, Hepacivirus hominis, genotype 1b strain N, Huh-7
Hepatitis C virus [7] = assay: Selectivity ratio of EC50 for Hepatitis C virus genotype 1b N expressing NS3 A156T mutant infected in human HuH7 cells to EC50 for Hepatitis C virus genotype 1b N expressing wild type NS3 infected in human HuH7 cells at 10 nM; assay type: functional, Hepacivirus hominis, genotype 1b strain N, Huh-7
Hepatitis C virus [8] = assay: Selectivity ratio of EC50 for Hepatitis C virus genotype 1b N expressing NS3 R155Q mutant infected in human HuH7 cells to EC50 for Hepatitis C virus genotype 1b N expressing wild type NS3 infected in human HuH7 cells at 10 nM; assay type: functional, Hepacivirus hominis, genotype 1b strain N, Huh-7
Hepatitis C virus [9] = assay: Selectivity ratio of EC50 for Hepatitis C virus genotype 1b N expressing NS3 R155K mutant infected in human HuH7 cells to EC50 for Hepatitis C virus genotype 1b N expressing wild type NS3 infected in human HuH7 cells at 10 nM; assay type: functional, Hepacivirus hominis, genotype 1b strain N, Huh-7
Hepatitis C virus [10] = assay: Selectivity ratio of EC50 for Hepatitis C virus genotype 1b N expressing NS3 V170A mutant infected in human HuH7 cells to EC50 for Hepatitis C virus genotype 1b N expressing wild type NS3 infected in human HuH7 cells; assay type: functional, Hepacivirus hominis, genotype 1b strain N, Huh-7
Procedure, shortened: (§1)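 Change in resistance: mutant replicon EC50 divided by wild-type 1b N replicon EC50 for the same drug. Both EC50s come from 4-day transient-replication assays in electroporated Huh7 cells with a firefly luciferase read-out, fitted from triplicate-well means. Mean of at least three experiments.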

Hepatitis C virus [11] = assay: Selectivity ratio of EC50 for Hepatitis C virus genotype 1b N expressing NS3 D168A mutant infected in human HuH7 cells to EC50 for Hepatitis C virus genotype 1b N expressing wild type NS3 infected in human HuH7 cells; assay type: functional, Hepacivirus hominis, genotype 1b strain N, Huh-7; procedure, shortened: as §1
Hepatitis C virus [12] = assay: Selectivity ratio of EC50 for Hepatitis C virus genotype 1b N expressing NS3 D168V mutant infected in human HuH7 cells to EC50 for Hepatitis C virus genotype 1b N expressing wild type NS3 infected in human HuH7 cells; assay type: functional, Hepacivirus hominis, genotype 1b strain N, Huh-7; procedure, shortened: as §1
Hepatitis C virus [13] = assay: Selectivity ratio of EC50 for Hepatitis C virus genotype 1b N expressing NS3 A156V mutant infected in human HuH7 cells to EC50 for Hepatitis C virus genotype 1b N expressing wild type NS3 infected in human HuH7 cells; assay type: functional, Hepacivirus hominis, genotype 1b strain N, Huh-7; procedure, shortened: as §1
Hepatitis C virus [14] = assay: Selectivity ratio of EC50 for Hepatitis C virus genotype 1b N expressing NS3 A156S mutant infected in human HuH7 cells to EC50 for Hepatitis C virus genotype 1b N expressing wild type NS3 infected in human HuH7 cells; assay type: functional, Hepacivirus hominis, genotype 1b strain N, Huh-7; procedure, shortened: as §1
Hepatitis C virus [15] = assay: Selectivity ratio of EC50 for Hepatitis C virus genotype 1b N expressing NS3 V36M/R155K double mutant infected in human HuH7 cells to EC50 for Hepatitis C virus genotype 1b N expressing wild type NS3 infected in human HuH7 cells; assay type: functional, Hepacivirus hominis, genotype 1b strain N, Huh-7; procedure, shortened: as §1
Hepatitis C virus [16] = assay: Selectivity ratio of EC50 for Hepatitis C virus genotype 1b N expressing NS3 A156T mutant infected in human HuH7 cells to EC50 for Hepatitis C virus genotype 1b N expressing wild type NS3 infected in human HuH7 cells; assay type: functional, Hepacivirus hominis, genotype 1b strain N, Huh-7; procedure, shortened: as §1
Hepatitis C virus [17] = assay: Selectivity ratio of EC50 for Hepatitis C virus genotype 1b N expressing NS3 R155K mutant infected in human HuH7 cells to EC50 for Hepatitis C virus genotype 1b N expressing wild type NS3 infected in human HuH7 cells; assay type: functional, Hepacivirus hominis, genotype 1b strain N, Huh-7; procedure, shortened: as §1
Hepatitis C virus [18] = assay: Selectivity ratio of EC50 for Hepatitis C virus genotype 1b N expressing NS3 R155Q mutant infected in human HuH7 cells to EC50 for Hepatitis C virus genotype 1b N expressing wild type NS3 infected in human HuH7 cells; assay type: functional, Hepacivirus hominis, genotype 1b strain N, Huh-7; procedure, shortened: as §1
Hepatitis C virus [19] = assay: Selectivity ratio of EC50 for Hepatitis C virus genotype 1b N expressing NS3 V36M mutant infected in human HuH7 cells to EC50 for Hepatitis C virus genotype 1b N expressing wild type NS3 infected in human HuH7 cells; assay type: functional, Hepacivirus hominis, genotype 1b strain N, Huh-7; procedure, shortened: as §1
Hepatitis C virus [20] = assay: Antiviral activity against wild-type Hepatitis C virus genotype 1b N infected in human Huh7 cells; assay type: functional, organism-based, Hepacivirus hominis; conditions: genotype 1b strain N, Huh-7
Procedure, shortened: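 Transient replication: firefly-luciferase replicon RNA (genotype 1b N strain) transcribed in vitro and electroporated into Huh7 cells, plated in DMEM with 10% FBS. Luciferase read at 4 h to gauge transfection/translation. Drug dilutions added to a second plate set, incubated 4 days at 37°C, then luciferase measured. Triplicate samples per experiment; EC50 fitted from means; at least three experiments.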

Hepatitis C virus [21] = assay: Selectivity ratio of EC50 for Hepatitis C virus genotype 1b N expressing NS3 T54A mutant infected in human HuH7 cells to EC50 for Hepatitis C virus genotype 1b N expressing wild type NS3 infected in human HuH7 cells; assay type: functional, Hepacivirus hominis, genotype 1b strain N, Huh-7; procedure, shortened: as §1
Hepatitis C virus [22] = assay: Selectivity ratio of EC50 for Hepatitis C virus genotype 1b N expressing NS3 V170A mutant infected in human HuH7 cells to EC50 for Hepatitis C virus genotype 1b N expressing wild type NS3 infected in human HuH7 cells at 100 nM; assay type: functional, Hepacivirus hominis, genotype 1b strain N, Huh-7
Hepatitis C virus [23] = assay: Selectivity ratio of EC50 for Hepatitis C virus genotype 1b N expressing NS3 R155K mutant infected in human HuH7 cells to EC50 for Hepatitis C virus genotype 1b N expressing wild type NS3 infected in human HuH7 cells at >10 nM; assay type: functional, Hepacivirus hominis, genotype 1b strain N, Huh-7

Compound | Ratio EC50 (Hepatitis C virus [10]) | Ratio EC50 (Hepatitis C virus [11]) | Ratio EC50 (Hepatitis C virus [12]) | Ratio EC50 (Hepatitis C virus [13]) | Ratio EC50 (Hepatitis C virus [14]) | Ratio EC50 (Hepatitis C virus [15]) | Ratio EC50 (Hepatitis C virus [16]) | Ratio EC50 (Hepatitis C virus [17]) | Ratio EC50 (Hepatitis C virus [18]) | Ratio EC50 (Hepatitis C virus [19]) | pEC50 (Hepatitis C virus [20]) | Ratio EC50 (Hepatitis C virus [21]) | further results
COc1ccc2c(O[C@@H]3C[C@H]4C(=O)N[C@]5(C(=O)O)C[C@H]5/C=C\CCCCC[C@H](NC(=O)OC5CCCC5)C(=O)N4C3)cc(-c3csc(NC(C)C)n3)nc2c1 [CILUPREVIR] | 1.5 | 63.3 | 193.6 | 445 | 28 | 139.9 | 366.6 | 147.5 | 29.6 | 0.8 | 8.82 | 0.6 | Ratio EC50 (Hepatitis C virus [1]): 660; Ratio EC50 (Hepatitis C virus [2]): 660; Ratio EC50 (Hepatitis C virus [3]): 660; Ratio EC50 (Hepatitis C virus [4]): 660; Ratio EC50 (Hepatitis C virus [5]): 7; Ratio EC50 (Hepatitis C virus [6]): 7; Ratio EC50 (Hepatitis C virus [7]): 7; Ratio EC50 (Hepatitis C virus [8]): 7; Ratio EC50 (Hepatitis C virus [9]): 7; Ratio EC50 (Hepatitis C virus [22]): 660
CC(C)(C)OC(=O)N[C@H]1CCCCC/C=C\[C@@H]2C[C@@]2(C(=O)NS(=O)(=O)C2CC2)NC(=O)[C@@H]2C[C@@H](OC(=O)N3Cc4cccc(F)c4C3)CN2C1=O [DANOPREVIR] | 1.2 | 14 | 14.9 | 7.1 | 40 | 55.7 | 96 | 89.3 | 6.1 | 0.7 | 9.52 | 0.9 | Ratio EC50 (Hepatitis C virus [23]): 33
CCC[C@H](NC(=O)[C@@H]1[C@H]2CCC[C@H]2CN1C(=O)[C@@H](NC(=O)[C@@H](NC(=O)c1cnccn1)C1CCCCC1)C(C)(C)C)C(=O)C(=O)NC1CC1 [TELAPREVIR] |  | 0.1 | 0.2 | 63.1 | 19 | 3.3 | 96.3 | 5.4 | 1.3 | 0.7 | 6.49 | 6.7 | 
